Measured values: paper PMC8434796 (Glycobiology, 2021)
≈ marks a conversion by molar mass, not a printed value. Where “and” joins values, the source holds several entries; their conditions need not be identical. Equal entries are not always repeated. Values belong to the compound of their own block, whether it stands above or below them.

Key:
HAS3 = test: qPCR relative expression of HAS3 in NIH3T3 cells; assay type: cell-based, mouse
How it was run: (§1)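 Total RNA isolated with TRI reagent; concentration and quality checked by spectrophotometry and electrophoresis. Target mRNA quantified by SYBR Green real-time qPCR and normalized to GAPDH mRNA. Values are mean ± SD of three technical replicates.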

Hyal2 = test: qPCR relative expression of Hyal2 in NIH3T3 cells; assay type: cell-based, mouse
How it was run: as §1

B16F10 cells = details: 30 μM, ref Nagy et al. 2019; cited from earlier work
[1] = system: CCl4 induced liver fibrosis; details: CCl4 treated animals; ref Andreichenko et al. 2019; cited from earlier work
[2] = mice fed with 5% chow, averaged over 24 h; ref Kuipers et al. 2016; cited from earlier work
[3] = system: A2058 melanoma cells, MCF-7 and MDA-MB-361 breast, SKOV-3 ovarian and UT-SCC118 squamous carcinoma cells; details: incubation with 4MU; ref Kultti et al. 2009; cited from earlier work
HAS2 = test: qPCR relative expression of HAS2 in NIH3T3 cells; assay type: cell-based, mouse
How it was run: as §1

NIH3T3 cells [4] = test: Microscopic evaluation; assay type: cell-based, mouse; details: 10 μM, 3 days, HABP staining, vs DMSO control
How it was run: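 NIH3T3 seeded at 2 × 10^4 cells/well; next day fresh medium with 10 μM test compound, 3 days. Fixed 10 min in 10% buffered formalin, avidin-biotin blocked, biotinylated HABP overnight at 4°C, then streptavidin-Alexa 488, Hoechst and phalloidin. Confocal 40× 5 × 5 mosaics; HA-positive area as % of total cell area. Three wells. Controls: 0.05% DMSO; hyaluronidase digest of untreated cells (1 mg/mL, 30 min, 37°C).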

Hyal1 = test: qPCR relative expression of Hyal1 in NIH3T3 cells; assay type: cell-based, mouse
How it was run: as §1

NIH3T3 cells [5] = test: Cell population doubling time; assay type: cell-based, mouse; details: 72 h; for Doubling time: control 21 h
endothelial cells = details: 0.6 μM, ref Nagy et al. 2010; cited from earlier work
[6] = system: CCl4 induced liver fibrosis; test: CCl4-induced liver fibrosis in mice; assay type: in vivo; details: for Blood parameters, compound alone vs control group: mice treated by compound only, 600 mg/kg daily; for Hepatotoxicity of compound alone (AST/ALT): mice, daily dose of 600 mg/kg per os
[7] = system: hyaluronan synthase activity; details: plasma membrane preparations containing hyaluronan synthase activity; ref Nakamura et al. 1997; cited from earlier work
NIH3T3 cells [8] = test: Inhibition of hyaluronan secreted in NIH3T3 cell culture media; assay type: cell-based, mouse; details: for Effect on hyaluronan production (in words): NIH3T3 HA production assay; for IC50: Mus musculus, NIH3T3, 72 h, read-out: IC50 for inhibition of hyaluronan deposition in cell culture media
NIH3T3 cells [9] = test: MTT cell viability assay; assay type: cell-based, mouse; details: proliferating NIH3T3 cells, 3 days incubation
How it was run: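 Proliferating NIH3T3 fibroblasts exposed for 3 days to rising test compound concentrations. MTT (5 mg/mL in PBS, 10 μL per 100 μL medium) incubated 3 h at 37°C, 5% CO2. Plates centrifuged, medium removed, formazan dissolved in DMSO, absorbance read at 570 nm. n = 3.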

[10] = system: human pancreatic cancer cell (KP1-NL); details: fixed concentration 10 μM; ref Morohashi et al. 2006; cited from earlier work
[11] = system: Drosophila mutEt15 (I1056F/M); details: Drosophila line with CRISPR/Cas9 point mutation I1056F/M; ref Douris et al. 2016; cited from earlier work
Drosophila WT = details: wild-type Drosophila; ref Douris et al. 2016; cited from earlier work
zebrafish embryos = details: ref Park et al. 2019; cited from earlier work

IC50 (HAS2; Mus musculus, NIH3T3, read-out: IC50 for inhibition of HAS2 expression): ~250 µM
IC50 (Hyal1; Mus musculus, NIH3T3, read-out: Upregulated Hyal1 expression with IC50): ~250 µM
Blood parameters, compound alone vs control group [6]: did not find any significant differences
Compound: Cc1cc(=O)oc2cc(O)ccc12 [Compound 4MU, 7-hydroxy-4-methylchromen-2-one]
Activated HAS3 expression at concentration over (HAS3): over 500 μM
Hyal2 expression not affected at concentrations up to (Hyal2): > 1 mM
HA production inhibition (B16F10 cells): 50%
Collagen deposition in the liver [1]: prevented collagen deposition
Effective plasma concentration [2]: 0.89 ± 0.51 μg/mL and 5.1 ± 2.9 μM
Depletion of UDP-GlcUA levels [3]: 38–95%
Decrease of the percentage of HA-positive area (NIH3T3 cells [4]): at least 3 times
Doubling time (NIH3T3 cells [5]; 250 μM): 38 h
Concentration from/over which doubling time increased (NIH3T3 cells [5]): ≥ 60 µM
Reduction of hyaluronan secretion (endothelial cells): 30%
Plasma HA ([6]; CCl4-treated mice, 600 mg/kg daily per os): reduced plasma HA to near the control levels
Hepatotoxicity of compound alone (AST/ALT) [6]: no hepatotoxicity
HA synthesis in cell-free assay (in words) [7]: did not inhibit HA synthesis

Compound: Cc1cc(=O)oc2c(C)c3c(cc12)C(=O)CC1(CCCCC1)O3 [Compound IX, 6′,10′-dimethyl-3′H-spiro[cyclohexane-1,2′-pyrano[3,2-g]chromene]-4′,8′-dione]
Effect on hyaluronan production (in words) (NIH3T3 cells [8]): completely abrogated inhibition of hyaluronan production
Did not affect cell viability at concentrations up to (NIH3T3 cells [9]): > 1 mM
Not toxic in concentrations up to (MTT) (NIH3T3 cells [9]): > 0.5 mM
Doubling time (NIH3T3 cells [5]; all tested concentrations): 16.5 h

Compound: CC(=O)c1cc2c(-c3ccccc3)cc(=O)oc2c(C)c1O [Compound V, 6-acetyl-7-hydroxy-8-methyl-4-phenyl-2H-chromen-2-one]
Toxicity at concentrations higher than (MTT) (NIH3T3 cells [9]): higher than 125 μM
Concentration from/over which doubling time increased (NIH3T3 cells [5]): ≥ 125 µM

Compound: Cc1c2c(cc3c(-c4ccccc4)cc(=O)oc13)C(=O)CC1(CCCCC1)O2 [Compound VI, 10′-methyl-6′-phenyl-3′H-spiro[cyclohexane-1,2′-pyrano[3,2-g]chromene]-4′,8′-dione]
Effect on hyaluronan production (in words) (NIH3T3 cells [8]): completely abrogated inhibition of hyaluronan production
Did not affect cell viability at concentrations up to (NIH3T3 cells [9]): > 1 mM
Not toxic in concentrations up to (MTT) (NIH3T3 cells [9]): > 0.5 mM

Compound: Cc1c2c(cc3c(-c4ccccc4)cc(=O)oc13)C(=O)CC1(CCNCC1)O2 [Compound VII, 10′-methyl-6′-phenyl-3′H-spiro[piperidine-4,2′-pyrano[3,2-g]chromene]-4′,8′-dione]
Decrease of the percentage of HA-positive area (NIH3T3 cells [4]): at least 3 times
Concentration from/over which doubling time increased (NIH3T3 cells [5]): over 10 μM

Compound: COc1ccc2c(C)cc(=O)oc2c1 [II, 7-methoxy-4-methyl coumarin]
Inhibitory activity on HA production (in words) [10]: inactive

Compound: CCN(CC)Cc1cc2c(-c3ccccc3)cc(=O)oc2c(C)c1O [IV, 6-((diethylamino)methyl)-7-hydroxy-8-methyl-4-phenyl-2H-chromen-2-one]
Concentration from/over which doubling time increased (NIH3T3 cells [5]): ≥ 500 µM

Compound: CC(=O)c1cc2c(C)cc(=O)oc2c(C)c1O [VIII, 6-acetyl-7-hydroxy-4,8-dimethyl-2H-chromen-2-one]
Toxicity at concentrations higher than (MTT) (NIH3T3 cells [9]): > 60 µM
Decrease of the percentage of HA-positive area (NIH3T3 cells [4]): at least 3 times
Concentration from/over which doubling time increased (NIH3T3 cells [5]): > 50 µM

Compound: CC(C)N1C(=O)N(c2ccccc2)CSC1=NC(C)(C)C [buprofezin, 2-(tert-butylimino)-5-phenyl-3-(propan-2-yl)-1,3,5-thiadiazinan-4-one]
IC50 (NIH3T3 cells [8]): 1.24 ± 0.87 µM
Not toxic in concentrations up to (MTT) (NIH3T3 cells [9]): > 1 mM
LC50 mutEt15 [11]: > 1000 µg/mL
LC50 WT (Drosophila WT): 53.2 µg/mL (≈ 174 µM)

Compound: O=C(NC(=O)c1c(F)cccc1F)Nc1ccc(Cl)cc1 [diflubenzuron]
LC50 mutEt15 [11]: > 5000 µg/mL
LC50 WT (Drosophila WT): 0.322 µg/mL (≈ 1.04 µM)

Compound: CCOc1cc(C(C)(C)C)ccc1C1COC(c2c(F)cccc2F)=N1 (centres unmarked) [etoxazole, 4-(4-tert-butyl-2-ethoxyphenyl)-2-(2,6-difluorophenyl)-4,5-dihydro-1,3-oxazole]
IC50 (NIH3T3 cells [8]): 4.21 ± 3.82 µM
Effect on cardiovascular development (in words) (zebrafish embryos): inhibits cardiovascular development
Inhibited HAS3 expression at concentrations higher than (HAS3): higher than 250 μM
Level of Hyal2 (in words) (Hyal2): not affected
Not toxic in concentrations up to (MTT) (NIH3T3 cells [9]): > 1 mM
Upregulation of HAS2 expression (HAS2; NIH3T3 cells, 120 μM): ~1.5 times
Suppression of HAS2 expression (HAS2; NIH3T3 cells, doses higher than 120 μM): up to 80%
Hyal1 level (in words) (Hyal1; NIH3T3 cells, all tested concentrations): significantly dropped
αSMA level in liver homogenate (western blot) ([6]; CCl4-treated mice, 600 mg/kg daily per os, n = 5): significant reduction
Plasma HA ([6]; CCl4-treated mice, 600 mg/kg daily per os, 600 mg/kg): reduced plasma HA to near the control levels
Plasma HA ([6]; CCl4-treated mice, 600 mg/kg daily per os, listed as Etoxazole, 600 mg/kg): reduced HA production
Blood parameters, compound alone vs control group [6]: did not find any significant differences
Hepatotoxicity of compound alone (AST/ALT) [6]: no hepatotoxicity

Compound: O=C(NC(=O)c1c(F)cccc1F)Nc1cc(Cl)c(OC(F)(F)C(F)C(F)(F)F)cc1Cl (centres unmarked) [lufenuron]
LC50 mutEt15 [11]: 16.659 µg/mL (≈ 32.6 µM)
LC50 WT (Drosophila WT): 0.148 µg/mL (≈ 0.29 µM)

Compound: C[C@@H]([C@H](N)C(=O)N[C@H](C(=O)O)[C@H]1O[C@@H](n2ccc(=O)[nH]c2=O)[C@H](O)[C@@H]1O)[C@H](O)c1ccc(O)cn1 [nikkomycin]
Effect on hyaluronan production (in words) (NIH3T3 cells [8]): ineffective

Compound: O=C(NC(=O)c1ccccc1Cl)Nc1ccc(OC(F)(F)F)cc1 [triflumuron, 2-chloro-N-[[4-(trifluoromethoxy)phenyl]carbamoyl] benzamide]
IC50 (NIH3T3 cells [8]): 1.48 ± 1.44 µM
Not toxic in concentrations up to (MTT) (NIH3T3 cells [9]): > 1 mM
